Screening data as filed in PubChem BioAssay.
mIAP act = increases mouse intestinal alkaline phosphatase activity; muIAP, CDP-Star luminescence, 30 min; hits give high values; 1 = vehicle-only enzyme signal, 0 = enzyme-free wells; activation factor at 10 µM; actives 0.24% (n = 330,000); AID 2805;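 active = activation factor of at least 2 at 20 µM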
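Assay system: mouse IAP enzyme; Reagent: CDP-Star chemiluminescent phosphatase substrate; Compound: DMSO-dissolved test compounds; Incubation: 30 min, room temperature; Technique: luminescence from enzymatic CDP-Star hydrolysis; Controls: DMSO-only wells and no-enzyme negative control.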
hIAP block = human IAP inhibition | AID 2544 | P09923 | inhibition, % at 10 µM | actives 0.12% (n = 330,000) | purified IAP, CDP-Star luminescence, 30 min;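 active = inhibition reaching a set limit with compound at 10 µM in the primary screen, cut at about 35% in these data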;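 note: plate controls were DMSO wells with enzyme for no effect and no-enzyme buffer wells for full effect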
Target sequence (P09923 whole entry, looked up): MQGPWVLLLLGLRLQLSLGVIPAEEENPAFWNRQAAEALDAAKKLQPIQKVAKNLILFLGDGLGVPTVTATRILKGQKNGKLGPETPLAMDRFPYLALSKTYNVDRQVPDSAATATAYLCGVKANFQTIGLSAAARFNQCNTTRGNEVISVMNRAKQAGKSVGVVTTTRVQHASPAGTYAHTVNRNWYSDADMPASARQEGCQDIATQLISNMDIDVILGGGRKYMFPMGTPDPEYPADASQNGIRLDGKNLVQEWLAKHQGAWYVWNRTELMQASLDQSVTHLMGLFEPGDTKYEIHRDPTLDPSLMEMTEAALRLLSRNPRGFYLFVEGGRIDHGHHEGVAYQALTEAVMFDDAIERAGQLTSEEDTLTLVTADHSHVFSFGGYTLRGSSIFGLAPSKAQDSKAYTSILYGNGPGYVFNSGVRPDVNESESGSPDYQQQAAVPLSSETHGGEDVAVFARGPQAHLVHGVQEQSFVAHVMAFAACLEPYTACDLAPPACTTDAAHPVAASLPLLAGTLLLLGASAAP
bIAP inh = intestinal alkaline phosphatase (bovine) inhibition | purified bovine IAP, CDP-star luminescence, 30 min | inhibition, % at 20 µM | 190,000 tested, under 10 active | AID 1019;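 active = over 50% inhibition of intestinal alkaline phosphatase at 20 µM in the single-dose screen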
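Assay system: bovine IAP enzyme; medium: DEA buffer 100 mM, pH 9.8, with MgCl2 1.0 mM, ZnCl2 0.02 mM; doses: 20 µM single dose; incubation: enzyme reaction for 30 min at room temperature; detection: CDP-star luminescence signal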
bIAP activator = increases bovine intestinal alkaline phosphatase activity | purified bovine IAP, CDP-star luminescence, 30 min; hits give high values; fold of DMSO-control signal, blank-subtracted | activation factor at 20 µM | actives 0.17% (n = 200,000);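 active = activation factor of 2 or more at 20 µM, a signal rise over negative controls twice the positive control's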
mIAP inh = mouse IAP inhibition; inhibition, % at 10 µM; actives 0.2% (n = 330,000); purified mouse IAP, CDP-Star luminescence, 30 min;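 active = inhibition of at least 40% at 10 µM in the primary screen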;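 note: plate controls were DMSO with enzyme for no effect and no enzyme wells for full effect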
hIAP activ = increases human intestinal alkaline phosphatase activity | P09923 | activation factor at 10 µM | actives 0.16% (n = 330,000) | AID 2524 | purified human IAP, CDP-Star luminescence, 30 min; hits give high values; 1 = vehicle-only enzyme, 0 = enzyme-free background;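 active = activation factor of the enzyme at least 2-fold when tested at 20 µM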
mIAP inh conf = mouse IAP inhibition confirmation | shares compounds with mIAP inh | purified mouse IAP, CDP-Star luminescence, 30 min | inhibition, % at 10 µM | actives 4.7% (n = 11,000) | AID 434971;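 active = inhibition of at least 40% at 10 µM in either of the two replicates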;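 note: plate controls were DMSO wells with enzyme for no effect and buffer wells lacking enzyme for full effect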
Numbers without * were called inactive; i = inactive; nt = not tested or not shown. Hits are enriched below; roughly 0.77% of the tested compounds scored in any of these assays.

SMILES | mIAP act | hIAP block | bIAP inh | bIAP activator | mIAP inh | hIAP activ | mIAP inh conf
Fc1cccc2sc(Nc3nnc(-c4ccccc4)o3)nc12 | 0.727 | -19.8 | -4.7 | 1 | 27.3 | 1.2 | 37.5*
Cc1ccc(C)c(NC(=O)COC(=O)CCC(=O)c2cccs2)c1 | 1.11 | 19.4 | 2.0 | 1 | -10.7 | 0.806 | nt
O=c1oc2ccccc2c(Nc2cccc(O)c2)c1[N+](=O)[O-] | 0.518 | 14.8 | 27.1 | 0.7 | 48.2* | 0.852 | 50.0*
Cc1ccc(S(=O)(=O)N2CCOCC2)cc1C(=O)Nc1ccc2c(c1)OCCO2 | 0.966 | 15.6 | nt | nt | 3.4 | 0.844 | nt
CCCn1c(N)c(C(=O)CSc2nc3ncc(Cl)cc3[nH]2)c(=O)[nH]c1=O | 0.991 | -14.3 | nt | nt | 0.9 | 1.14 | nt
C[C@H](CO)N1C[C@H](C)[C@@H](CN(C)S(=O)(=O)c2ccccc2)Oc2ccc(NC(=O)Nc3ccccc3)cc2C1=O | 3.16* | 4.3 | nt | nt | -215.6 | 0.957 | -162.5
COc1ccc(N=c2scc(-c3ccc(S(=O)(=O)N4CCOCC4)cc3)n2CCCO)cc1 | nt | nt | 7.2 | 0.9 | nt | nt | nt
Cc1ccc2[nH]c3c(NCc4ccccc4)ncnc3c2c1 | 3.04* | -50.8 | nt | nt | -204.3 | 1.51 | -148.9
Cc1cc(C)cc(N2CC(O)=C(c3nc4ccccc4c(=O)[nH]3)C2=N)c1 | 0.953 | -43.6 | -10.8 | 1.1 | 4.7 | 1.44 | nt
Cc1cc(C)cc(NC(=O)NCc2c(-c3ccccc3)noc2C)c1 | 4.7* | -3.7 | nt | nt | -369.9 | 1.04 | -173.2
O=C(CSc1nc2ccccc2o1)N/N=C/c1ccc(O)c(O)c1 | 0.331 | 26.0 | nt | nt | 66.9* | 0.74 | 74.4*
OCc1nc2ccccc2n1CCCCOc1ccccc1 | 1.08 | 5.6 | nt | nt | -7.9 | 0.944 | nt
CCOC(=O)Cc1nnc2c(Nc3ccc(Cl)cc3)nc3nonc3n12 | 0.748 | 17.5 | 5.3 | 0.9 | 25.2 | 0.825 | 37.0*
COC(=O)c1ccc(NC(=O)C2CC3CCC2C3)cc1 (stereo unspecified) | 1.07 | 6.2 | nt | nt | -6.9 | 0.938 | nt
C(=N\Nc1nc(-c2cccnc2)nc2ccccc12)/c1ccccc1 | 0.992 | -1.5 | nt | nt | 0.8 | 1.01 | nt
Cc1ccc(Nc2nc(-c3ccc(O)c(O)c3)cs2)nc1 | 0.54 | -8.3 | 20.0 | 0.8 | 46.0* | 1.08 | 52.4*
COc1cc(C(=O)NCc2nnc(SCC(=O)NCCc3ccccc3)o2)cc(OC)c1OC | 0.993 | -3.5 | nt | nt | 0.7 | 1.03 | nt
COc1ccc(NC(=O)NCCCCc2ccccc2)cc1OC | 1.42 | -35.1 | nt | nt | -42.0 | 1.35 | nt
O=C(Cn1c(-c2ccccc2Cl)nc2ccccc21)Nc1cccc(Cl)c1 | 2.83* | 4.9 | -12.1 | 1.1 | -182.8 | 0.951 | -151.0
COc1ccc2cc(C(=O)C3CCCN(C(=O)c4cncs4)C3)ccc2c1 (stereo unspecified) | 0.991 | -40.1 | nt | nt | 0.9 | 1.4 | nt
Cc1ccc(Cl)c2c1=NC(=O)C=2c1[nH]c(=S)[nH]c1O | 0.54 | 24.3 | nt | 0.1 | 46.0* | 0.757 | 52.2*
Oc1cc2c(cc1O)[C@H]1c3ccc(O)c(O)c3OC[C@@]1(O)C2 | 0.397 | 7.8 | nt | nt | 60.3* | 0.922 | 53.1*
COc1cc(NC(=S)NCCC(c2ccccc2)c2ccccc2)cc(OC)c1 | 5.13* | 14.5 | 12.1 | 0.9 | -412.8 | 0.855 | -227.5
CCOc1ccc(-c2c(C(=O)N/N=C/c3cccc(Br)c3)nnn2-c2nonc2N)cc1 | 0.91 | -2.1 | nt | nt | 9.0 | 1.02 | nt
O=C(NN1C(=O)/C(=C/C=C/c2ccco2)SC1=S)c1ccccc1O | 0.134 | -54.2 | nt | nt | 86.6* | 1.54 | 93.3*
CC(=O)c1ccc(S(=O)(=O)N2CCC(NC(=O)Nc3cccc(F)c3)CC2)cc1 | 1.21 | -21.1 | -13.0 | 1.1 | -21.3 | 1.21 | nt
COc1cc(CNCCN2CCOCC2)ccc1OCc1ccc(Cl)cc1Cl | 0.952 | -6.5 | -11.0 | 1.1 | 4.8 | 1.06 | nt
Cc1ccsc1/C=C/C1=Cc2c(sc(NC(=O)CSc3n[nH]c(N)n3)c2C#N)C(C)(C)C1 | 0.553 | 12.6 | 16.9 | 0.8 | 44.7* | 0.874 | 63.6*
NNC(=O)c1oc2nc(-c3ccco3)cc(-c3ccco3)c2c1N | 0.376 | 7.8 | nt | nt | 62.4* | 0.922 | 71.8*
Cc1cc(C)cc(SCc2noc(C(=O)NCC3CCCO3)c2C(=O)O)c1 (stereo unspecified) | 1.02 | -5.2 | 6.4 | 0.9 | -2.1 | 1.05 | nt
